# Results as given in article PMC7962621 (Cell, 2019).
# How the values were obtained:
# [1] = tested on: CD4 T cells from DQ8+ T1D subjects; experiment: CFSE proliferation assay with immobilized peptide/DQ8 complexes, T1D subjects; format: cell-based, human; details: peptide-loaded DQ8 immobilized (10 μM), 7 days, CFSElow CD4 T cells; n = 3
# Outline: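 Freshly isolated PBMCs were washed in warm PBS and labelled with 1 μM CFSE for 1–2 min at 37 °C, then quenched with chilled medium. Thrombin-cleaved, CLIP-free DQ8 monomers (0.5 μM) were loaded with peptide (100 μM) for 72 h at 37 °C in pH 5.5 citrate phosphate buffer, then immobilized in wells. Unstimulated cells served as negative control and anti-CD3/CD28 as positive control.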
# [2] = relative to native insulin; ref Wang et al., 2018; cited from earlier work
# DQ8 = details: two registers placing nonacidic residues at P1 and P9; background statement; cited from earlier work
Substance,Stimulation of CD4 T cells from DQ8+ T1D subjects [1],Fold potency vs native insulin B:9–23 [2],Binding of insulin B:9–23 peptide to DQ8 (DQ8)
CARQRFWSGPLFDYW [h-Id],no significant responses,–,–
SHLVEALYLVCGEEG [mimotope],–,100 fold,–
SHLVEELYLVAGEEG [superagonist],–,"about 1,000 fold",–
native insulin: insulin B:9–23 peptide SHLVEALYLVCGERG,no significant responses,–,binds poorly to DQ8
